These results are taken from ChEMBL document CHEMBL4304743, “Discovery of ( E)- N1-(3-Fluorophenyl)- N3-(3-(2-(pyridin-2-yl)vinyl)-1 H-indazol-6-yl)malonamide (CHMFL-KIT-033) as a Novel c-KIT T670I Mutant Selective Kinase Inhibitor for Gastrointestinal Stromal Tumors (GISTs)” (J Med Chem, 2019).

Calls of active or inactive are those of the source. The rule behind the calls is not given here.

Series [1] relates to GISTT1. As to the kind of experiment: Induction of apoptosis in human GISTT1 cells harboring c-KIT 560 to 578 deletion mutant assessed as increase in cleaved PARP level after 24 hrs by Western blot analysis. The series is classed as functional, cell-based. The essentials:
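GIST cells grown in DMEM with 10% FBS, treated 24 h with serially diluted compound; apoptosis read by Western blot for PARP, with GAPDH as loading control.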
A general note: A western blot detects proteins with antibodies after separation by electrophoresis.

Series [2] is described as follows: Cmax in mouse at 10 mg/kg, po measured after 5 to 720 mins by LC-tandem mass spectrometry analysis. The class given is ADME, organism-based. More on the design: dose 10 mg/kg, route oral. Conditions: in vivo. Summed up:
(§1)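 Mice dosed 1 mg/kg i.v. or 10 mg/kg p.o.; plasma drug levels by LC-MS/MS, parameters by noncompartmental analysis; values not from triplicate testing.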

Series [3] concerns Mast/stem cell growth factor receptor Kit (Homo sapiens), P10721 [D816V]. The series can be described thus: Inhibition of TEL fused c-KIT D816V mutant (unknown origin) transfected in mouse BAF3 cells assessed as growth inhibition after 72 hrs by CCK8 assay. The class given is cell-based. The essentials: (§2)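 Tel-c-KIT-transformed BaF3 lines (IL-3 independent) kept in RPMI 1640 with 10% FBS, 2% L-glutamine and pen/strep. Cells at 1.5 to 5 × 10^4 cells/mL mixed with graded compound and incubated 72 h at 37 °C, 5% CO2. Viability by CCK-8 absorbance at 450 nm, normalized to DMSO. GI50 from dose–response fit.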

Series [4] concerns Mast/stem cell growth factor receptor Kit (Homo sapiens), P10721 [UNDEFINED MUTATION]. As to the kind of experiment: Inhibition of c-KIT 560 to 578 deletion/T670I double mutant in human GISTT1 cells assessed as reduction in c-KIT autophosphorylation at Y719 residue at 0.1 uM to 3 uM after 1 hr by Western blot analysis. The series is classed as cell-based. The essentials:
(§3)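 Serial compound dilutions applied for 1 h to GIST-T1, GIST-T1-T670I (CRISPR/Cas9 T670I knock-in, clone confirmed by Sanger sequencing) or GIST-5R cells in DMEM with 10% FBS. Cells then lysed and phospho-proteins detected by standard Western blotting.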

The target in series [5] is Mast/stem cell growth factor receptor Kit (Homo sapiens, UniProt P10721, T670I). As to the kind of experiment: Inhibition of TEL fused wild type c-KIT T670I mutant (unknown origin) transfected in mouse BaF3 cells assessed as reduction in phosphorylation at Y719 residue after 2 hrs by Western blot analysis. The series is classed as cell-based.
The test system of series [6] is Mast/stem cell growth factor receptor Kit (Homo sapiens), P10721 [V559A]. As to the kind of experiment: Inhibition of TEL fused c-KIT V559A mutant (unknown origin) transfected in mouse BAF3 cells assessed as growth inhibition after 72 hrs by CCK8 assay. The series is classed as cell-based. Summed up: as §2
For orientation: Tetrazolium assays rely on reduction of a dye to a coloured formazan, in cell work by metabolically active cells.

The subject of series [7] is Mast/stem cell growth factor receptor Kit (Homo sapiens), P10721 [UNDEFINED MUTATION]. The series can be described thus: Inhibition of c-KIT 560 to 578 deletion mutant in human GISTT1 cells assessed as reduction in STAT3 phosphorylation at 0.1 uM to 3 uM after 1 hr by Western blot analysis. The class given is cell-based. Summed up:
as §3

Series [8] in a line: AUC (0 to infinity) in Sprague-Dawley rat at 10 mg/kg, po measured after 5 to 720 mins by LC-tandem mass spectrometry analysis. To be noted: in vivo. More on the design: dose 10 mg/kg, route oral, time infinity. The class given is ADME, organism-based. Summed up:
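Male Sprague-Dawley rats (190-210 g), fasted 12 h, randomized into two groups: 1 mg/kg i.v. or 10 mg/kg p.o., both formulated in 10% DMSO/90% of 5% glucose water. Blood sampled at 2-720 min (i.v.) or 5-720 min (p.o.). Plasma protein-precipitated with methanol, caffeine internal standard, LC-MS/MS. Noncompartmental analysis; triplicate, ±SD.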

The test system of series [9] is Mast/stem cell growth factor receptor Kit (Homo sapiens), P10721 [UNDEFINED MUTATION]. As to the kind of experiment: Inhibition of c-KIT 560 to 578 deletion/T670I double mutant in human GIST5R cells assessed as reduction in c-KIT autophosphorylation at Y703 residue at 0.1 uM to 3 uM after 1 hr by Western blot analysis. The class given is cell-based. Summed up:
as §3

Series [10] can be described thus: AUC (0 to infinity) in mouse at 1 mg/kg, iv measured after 2 to 720 mins by LC-tandem mass spectrometry analysis. The series is classed as ADME, organism-based. More on the design: dose 1 mg/kg, time infinity, route intravenous. To be noted: in vivo. The essentials:
as §1

The nature of series [11]: AUC (0 to t) in mouse at 1 mg/kg, iv measured after 2 to 720 mins by LC-tandem mass spectrometry analysis. The class given is ADME, organism-based. Conditions: in vivo. The essentials: as §1
A short description of series [12]: Antiproliferative activity against human GIST48B cells incubated for 72 hrs by CCK8 assay. The series is classed as functional. Summed up:
(§4)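 Adherent GIST cells seeded at 1.5-5 × 10^4 cells/mL and left overnight at 37 °C, 5% CO2. Medium then replaced with medium holding serial compound dilutions; 72 h incubation. Viability by CCK-8, absorbance at 450 nm, normalized to DMSO control; GI50 from dose-response fit.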

Series [13] concerns GISTT1. As to the kind of experiment: Antiproliferative activity against human GISTT1 cells harboring c-KIT 560 to 578 deletion mutant incubated for 72 hrs by CCK8 assay. Conditions: GISTT1, 72 h. The series is classed as functional. The essentials: as §4
The nature of series [14]: Antitumor activity against human GIST5R cells xenografted in nude mouse assessed as tumor weight at 100 mg/kg, po administered […] via gavage for 28 days (reference value: 0.59g). The series is classed as functional. The essentials:
(§5)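 Female nu/nu mice (5 weeks old) given subcutaneous right-flank GIST-5R cells in Matrigel. Dosing began at tumors of 200-400 mm3; randomized, 4 mice per group. Daily oral dosing (QD) at 25, 50 or 100 mg/kg in 0.5% methylcellulose/0.4% Tween80, or vehicle alone, for 28 days. Body weight and tumor volume, (W²×L)/2, measured daily; mean±SEM.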

The target in series [15] is Platelet-derived growth factor receptor beta (Homo sapiens, UniProt P09619). As to the kind of experiment: Binding affinity to wild-type human partial length PDGFRB (V582 to Y1009 residues) expressed in bacterial expression system assessed as enzyme remaining activity at 1 uM by Kinomescan assay relative to control. Summed up: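 KINOMEscan competition binding panel of 468 kinases and mutants, compound at 1 μM; binding reported as percent of control.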

Series [16] concerns the target Serine/threonine-protein kinase Nek1 (Homo sapiens, UniProt Q96PY6). The series can be described thus: Inhibition of wild-type human partial length NEK1 (M1 to K278 residues) expressed in bacterial expression system after 1 hr by Z-LYTE assay.
The test system of another series is Homo sapiens. The series can be described thus: Antitumor activity against human GIST5R cells xenografted in po dosed nude mouse assessed as reduction in tumor size administered […] via gavage for 28 days post tumor inoculation. The series is classed as functional, organism-based. The essentials: as §5
In general terms: In xenograft studies the graft and the host belong to different species.

The nature of series [17]: Apparent clearance in mouse at 10 mg/kg, po measured after 5 to 720 mins by LC-tandem mass spectrometry analysis. The series is classed as ADME, organism-based. Conditions: in vivo, read-out: CL(app) (converted). Summed up: as §1
In series [18] the test system is GISTT1. The series can be described thus: Induction of apoptosis in human GISTT1 cells harboring c-KIT 560 to 578 deletion/T670I double mutant assessed as increase in cleaved PARP level after 24 hrs by Western blot analysis. The series is classed as functional, cell-based. The essentials:
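GIST-T1-T670I cells grown in DMEM with 10% FBS, exposed to serially diluted compound for 24 h. Apoptosis read by Western blot with PARP and GAPDH antibodies.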

In the next series the test system is GIST882. As to the kind of experiment: Antiproliferative activity against human GIST882 cells harboring c-KIT K642E mutant incubated for 72 hrs by CCK8 assay. The series is classed as functional. To be noted: GIST882, 72 h. Summed up: as §4
Series [19] relates to Mast/stem cell growth factor receptor Kit (Homo sapiens), P10721 [UNDEFINED MUTATION]. As to the kind of experiment: Inhibition of c-KIT 560 to 578 deletion/T670I double mutant in human GIST5R cells assessed as reduction in c-KIT autophosphorylation at Y719 residue at 0.1 uM to 3 uM after 1 hr by Western blot analysis. The series is classed as cell-based. The essentials: as §3

Series [20] is described as follows: Cmax in mouse at 1 mg/kg, iv measured after 2 to 720 mins by LC-tandem mass spectrometry analysis. The class given is ADME, organism-based. Set-up: dose 1 mg/kg, route intravenous. To be noted: in vivo. The essentials: as §1

Mast/stem cell growth factor receptor Kit (Homo sapiens), P10721 [UNDEFINED MUTATION], sequence (P10721 whole entry, looked up, stated change not applied): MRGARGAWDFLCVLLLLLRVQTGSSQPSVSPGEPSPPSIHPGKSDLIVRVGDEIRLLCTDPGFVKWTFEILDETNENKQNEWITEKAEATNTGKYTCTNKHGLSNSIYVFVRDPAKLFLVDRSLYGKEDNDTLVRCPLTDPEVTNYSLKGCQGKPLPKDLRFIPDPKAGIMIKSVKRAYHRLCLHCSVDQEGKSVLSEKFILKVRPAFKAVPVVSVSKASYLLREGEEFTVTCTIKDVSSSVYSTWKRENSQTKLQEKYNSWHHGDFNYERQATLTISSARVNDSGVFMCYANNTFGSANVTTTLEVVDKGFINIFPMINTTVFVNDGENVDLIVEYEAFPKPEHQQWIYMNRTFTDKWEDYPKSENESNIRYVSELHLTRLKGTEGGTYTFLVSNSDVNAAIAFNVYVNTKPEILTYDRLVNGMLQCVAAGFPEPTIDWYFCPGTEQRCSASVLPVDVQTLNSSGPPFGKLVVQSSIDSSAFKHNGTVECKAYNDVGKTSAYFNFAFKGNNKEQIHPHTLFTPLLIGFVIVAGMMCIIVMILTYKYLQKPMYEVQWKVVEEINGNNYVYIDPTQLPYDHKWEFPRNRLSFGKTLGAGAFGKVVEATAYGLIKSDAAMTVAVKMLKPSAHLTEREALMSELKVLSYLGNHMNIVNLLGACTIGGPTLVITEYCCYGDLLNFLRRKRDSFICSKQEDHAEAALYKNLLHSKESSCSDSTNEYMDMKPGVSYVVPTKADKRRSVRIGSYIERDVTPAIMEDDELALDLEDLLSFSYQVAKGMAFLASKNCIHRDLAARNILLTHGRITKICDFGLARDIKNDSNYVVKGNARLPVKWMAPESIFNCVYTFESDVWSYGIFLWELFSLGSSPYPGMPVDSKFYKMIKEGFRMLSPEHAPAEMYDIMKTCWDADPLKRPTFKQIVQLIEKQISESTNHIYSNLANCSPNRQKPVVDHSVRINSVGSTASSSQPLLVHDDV
Platelet-derived growth factor receptor beta, sequence (P09619 whole entry, the tested form may be a part): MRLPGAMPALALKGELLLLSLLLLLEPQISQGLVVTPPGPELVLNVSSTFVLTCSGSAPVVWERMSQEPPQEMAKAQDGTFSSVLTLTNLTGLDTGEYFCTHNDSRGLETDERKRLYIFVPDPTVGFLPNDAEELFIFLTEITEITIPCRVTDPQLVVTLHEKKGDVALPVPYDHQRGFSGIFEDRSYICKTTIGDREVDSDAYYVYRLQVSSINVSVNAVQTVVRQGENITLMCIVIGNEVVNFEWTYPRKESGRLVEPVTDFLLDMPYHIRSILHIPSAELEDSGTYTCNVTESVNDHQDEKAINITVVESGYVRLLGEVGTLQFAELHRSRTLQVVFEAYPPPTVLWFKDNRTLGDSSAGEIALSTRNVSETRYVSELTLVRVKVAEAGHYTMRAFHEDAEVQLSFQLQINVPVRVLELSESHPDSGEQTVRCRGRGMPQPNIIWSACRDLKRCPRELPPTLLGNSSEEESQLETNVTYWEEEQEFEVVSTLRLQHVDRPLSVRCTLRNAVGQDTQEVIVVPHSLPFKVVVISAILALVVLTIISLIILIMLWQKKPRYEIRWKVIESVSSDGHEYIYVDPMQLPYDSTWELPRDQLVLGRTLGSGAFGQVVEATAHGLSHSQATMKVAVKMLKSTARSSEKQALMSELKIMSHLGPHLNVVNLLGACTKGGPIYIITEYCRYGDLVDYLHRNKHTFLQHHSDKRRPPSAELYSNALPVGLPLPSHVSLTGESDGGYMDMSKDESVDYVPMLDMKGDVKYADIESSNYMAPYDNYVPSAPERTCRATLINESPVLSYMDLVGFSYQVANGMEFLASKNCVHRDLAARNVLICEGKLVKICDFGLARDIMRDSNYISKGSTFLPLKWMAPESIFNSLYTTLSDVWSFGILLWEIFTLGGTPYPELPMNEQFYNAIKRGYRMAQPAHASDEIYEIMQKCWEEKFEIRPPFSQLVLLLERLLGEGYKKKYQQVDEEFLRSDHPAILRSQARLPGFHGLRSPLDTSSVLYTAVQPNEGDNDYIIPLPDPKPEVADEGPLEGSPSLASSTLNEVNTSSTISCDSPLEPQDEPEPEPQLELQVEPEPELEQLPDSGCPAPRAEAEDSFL
Mast/stem cell growth factor receptor Kit (Homo sapiens), P10721 [V559A], sequence (P10721 whole entry V559A, the tested form may be a part): as the sequence (P10721 whole entry, looked up, stated change not applied) above, with V559A counted along it
Mast/stem cell growth factor receptor Kit (Homo sapiens), P10721 [D816V], sequence (P10721 whole entry D816V, the tested form may be a part): as the sequence (P10721 whole entry, looked up, stated change not applied) above, with D816V counted along it
Mast/stem cell growth factor receptor Kit, sequence (P10721 26-976 T670I limits assumed): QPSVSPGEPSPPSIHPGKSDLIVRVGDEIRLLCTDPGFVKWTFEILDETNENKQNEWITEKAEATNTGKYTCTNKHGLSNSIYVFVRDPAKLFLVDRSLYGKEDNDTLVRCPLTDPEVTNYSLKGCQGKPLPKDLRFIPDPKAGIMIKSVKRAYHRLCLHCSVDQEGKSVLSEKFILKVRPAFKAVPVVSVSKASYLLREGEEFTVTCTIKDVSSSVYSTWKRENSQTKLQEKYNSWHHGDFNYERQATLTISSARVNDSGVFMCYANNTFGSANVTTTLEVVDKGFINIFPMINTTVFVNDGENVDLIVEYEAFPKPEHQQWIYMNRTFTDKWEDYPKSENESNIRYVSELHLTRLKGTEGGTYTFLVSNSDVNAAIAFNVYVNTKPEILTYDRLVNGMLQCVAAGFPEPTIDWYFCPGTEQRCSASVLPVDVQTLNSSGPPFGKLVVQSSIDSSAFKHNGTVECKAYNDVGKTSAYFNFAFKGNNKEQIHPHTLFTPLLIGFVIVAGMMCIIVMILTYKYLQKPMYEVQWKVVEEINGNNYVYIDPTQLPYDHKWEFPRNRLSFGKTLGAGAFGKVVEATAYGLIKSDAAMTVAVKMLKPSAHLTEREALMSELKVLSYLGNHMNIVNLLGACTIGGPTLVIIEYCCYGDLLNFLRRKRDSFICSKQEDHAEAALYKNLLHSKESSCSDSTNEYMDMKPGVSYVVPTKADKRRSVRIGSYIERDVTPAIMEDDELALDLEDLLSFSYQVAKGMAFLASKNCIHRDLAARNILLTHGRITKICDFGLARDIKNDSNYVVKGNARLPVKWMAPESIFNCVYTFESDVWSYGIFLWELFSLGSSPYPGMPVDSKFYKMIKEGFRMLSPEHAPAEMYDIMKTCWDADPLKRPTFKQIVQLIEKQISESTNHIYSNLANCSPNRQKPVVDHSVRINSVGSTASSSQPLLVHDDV
Serine/threonine-protein kinase Nek1, sequence (Q96PY6 whole entry, the tested form may be a part): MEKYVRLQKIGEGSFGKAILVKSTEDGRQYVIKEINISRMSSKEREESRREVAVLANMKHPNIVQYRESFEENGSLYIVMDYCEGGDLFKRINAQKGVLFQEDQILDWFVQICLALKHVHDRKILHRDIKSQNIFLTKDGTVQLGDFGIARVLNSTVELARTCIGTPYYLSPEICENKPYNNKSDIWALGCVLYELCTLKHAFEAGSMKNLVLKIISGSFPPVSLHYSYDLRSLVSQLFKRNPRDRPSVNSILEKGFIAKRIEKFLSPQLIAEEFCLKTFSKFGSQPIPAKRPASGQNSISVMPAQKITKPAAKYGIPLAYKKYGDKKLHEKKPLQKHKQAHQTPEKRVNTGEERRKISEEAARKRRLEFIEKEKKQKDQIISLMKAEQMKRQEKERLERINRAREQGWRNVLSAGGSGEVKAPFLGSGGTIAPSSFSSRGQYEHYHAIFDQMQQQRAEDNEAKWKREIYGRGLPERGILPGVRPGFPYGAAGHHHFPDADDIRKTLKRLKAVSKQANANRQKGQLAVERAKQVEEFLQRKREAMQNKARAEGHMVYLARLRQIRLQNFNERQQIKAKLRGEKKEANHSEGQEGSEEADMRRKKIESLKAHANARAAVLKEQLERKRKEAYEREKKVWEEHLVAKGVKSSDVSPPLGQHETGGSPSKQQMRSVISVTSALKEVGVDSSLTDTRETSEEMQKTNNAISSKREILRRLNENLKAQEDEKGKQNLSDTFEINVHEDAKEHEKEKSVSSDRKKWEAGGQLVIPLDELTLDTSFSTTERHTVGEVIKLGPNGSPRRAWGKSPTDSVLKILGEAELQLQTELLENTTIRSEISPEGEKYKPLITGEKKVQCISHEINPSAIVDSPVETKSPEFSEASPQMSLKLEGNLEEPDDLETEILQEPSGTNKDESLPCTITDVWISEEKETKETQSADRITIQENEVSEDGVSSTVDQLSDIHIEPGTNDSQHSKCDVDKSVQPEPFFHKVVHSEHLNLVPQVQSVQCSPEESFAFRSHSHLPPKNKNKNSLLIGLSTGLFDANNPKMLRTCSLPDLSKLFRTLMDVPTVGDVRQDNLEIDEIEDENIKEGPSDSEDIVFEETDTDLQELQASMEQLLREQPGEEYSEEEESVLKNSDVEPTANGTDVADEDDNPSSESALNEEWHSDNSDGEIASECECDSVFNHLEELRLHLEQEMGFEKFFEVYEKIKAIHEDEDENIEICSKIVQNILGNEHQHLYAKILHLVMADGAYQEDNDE

Consider `O=C(CC(=O)Nc1ccc2c(/C=C/c3ccccn3)n[nH]c2c1)Nc1cccc(F)c1`, for which the Activity result with GISTT1 [1] was “Dose-dependent effect”; in series [14], 0.1 g; in [15], 0%; with GISTT1 [18], “Dose-dependent effect”. Further, the Cmax in series [2] amounted to 1120 ng/mL; in series [20], 3020 ng/mL. The GI50 is 3460 nM in [3]; 31 nM in series [6]; over 10000 nM in series [12]; 52 nM in the series on GISTT1 [13]; 296 nM with GIST882. Besides, the inhibition entry in series [4], in series [9] and in series [19] was “Active” each time. For the same compound, in [5], the concentration for a half-maximal effect (EC50) turned out to be 750 nM. Besides, in series [7], the inhibition result was “inactive”. Also, the results for the total exposure AUC(0-inf) in series [8] and in [10] were 809 ng·h/mL and 901 ng·h/mL, respectively. In series [11], this compound displayed an AUC(0-t) of 898 ng·h/mL. For the same compound, in [16], the IC50 was over 10000 nM. Moreover, the inhibition result with Homo sapiens is “Dose-dependent effect”. In addition, the CL/F in [17] was 113 mL/min/kg.

The Cmax is the highest concentration seen after dosing. Broadly, the GI50 is the concentration at which growth is held to half of that of the control. For orientation: EC50 means the concentration needed to bring the measured effect to its halfway point. One may read the AUC(0-inf) as the area under the concentration-time curve extrapolated to infinity. In general, AUC(0-t) refers to the area under the concentration-time curve up to a stated or last time point. What is called IC50 is the point on the concentration scale where inhibition reaches its midpoint. The low end stands for greater potency, the high end for weaker potency.
